This is an account of results in ChEMBL document CHEMBL4052819 (2017).

Values after ≈ are worked out from the molar mass of the structure shown. Active and inactive are the calls of the source. The rule behind the calls is not given here. Non-standard residues stand in square brackets, D forms with d. Residues, ends and D or L forms follow the SMILES beside them. *: point of attachment. Decanoyl = CCCCCCCCCC(=O)*; Dab = NCC[C@H](N)C(=O)O Bounds are passed on as bounds.

What all share (assay type): functional
Assay [1] concerns Acinetobacter baumannii. Kind of assay: Antibacterial activity against Acinetobacter baumannii ATCC 19606 after 18 to 20 hrs by broth microdilution method. The settings on record: ATCC 19606 = CIP 70.34 = JCM 6841. Background: Dilution methods test growth across graded concentrations, often in twofold steps.
The subject of assay [2] is Escherichia coli. Nature of the assay: Antibacterial activity against Escherichia coli ATCC 25922 after 18 to 20 hrs by broth microdilution method. In outline:
(§1)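 Broth microdilution in tryptic soy broth: 2-fold dilutions mixed 1:1 with ~1.5 × 10^5 CFU/mL inoculum, final 0.5–32 μg/mL; 37 °C, 18–20 h. MIC taken as lowest concentration giving no visible growth. At least three independent experiments, one replicate each.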

For assay [3], the system named is Klebsiella pneumoniae. Kind of assay: Antibacterial activity against Klebsiella pneumoniae ATCC 13883 after 18 to 20 hrs by broth microdilution method.
The test system of assay [4] is Pseudomonas aeruginosa. Kind of assay: Antibacterial activity against Pseudomonas aeruginosa ATCC 27853 after 18 to 20 hrs by broth microdilution method. In outline: as §1
The subject of assay [5] is Enterococcus faecium. Kind of assay: Antibacterial activity against Enterococcus faecium ATCC 19434 after 18 to 20 hrs by broth microdilution method. In outline:
as §1

Assay [6] concerns Staphylococcus aureus. Nature of the assay: Antibacterial activity against Staphylococcus aureus ATCC 29213 after 18 to 20 hrs by broth microdilution method. Put shortly: as §1
In assay [7] the test system is Staphylococcus aureus. Kind of assay: Antibacterial activity against methicillin-resistant Staphylococcus aureus ATCC 43300 after 18 to 20 hrs by broth microdilution method. Put shortly:
(§2)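 Broth microdilution in tryptic soy broth: 2-fold dilutions mixed 1:1 with ~1.5 × 10^5 CFU/mL bacterial suspension in TSB, final 0.5–32 μg/mL, 37 °C for 18–20 h. MIC = lowest concentration with no visible growth. At least three independent experiments, one replicate each.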

Assay [8] has as its system Acinetobacter baumannii. Kind of assay: Bactericidal activity against Acinetobacter baumannii ATCC 19606. The settings on record: ATCC 19606 = CIP 70.34 = JCM 6841, read-out: MBC99.9. In outline:
(§3)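 MBC from MIC plates at end point: 50 μL from each well with no visible growth plated on tryptic soy agar and counted. MBC taken as lowest concentration giving ≥99.9% fall in viable count relative to initial inoculum. Three independent experiments, one replicate each.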

Assay [9] relates to Escherichia coli. Kind of assay: Bactericidal activity against Escherichia coli ATCC 25922. The following applies: read-out: MBC99.9. Put shortly:
as §3

For assay [10], the system named is Klebsiella pneumoniae. Nature of the assay: Bactericidal activity against Klebsiella pneumoniae ATCC 13883. The following applies: read-out: MBC99.9. Put shortly: as §3
For assay [11], the system named is Pseudomonas aeruginosa. Kind of assay: Bactericidal activity against Pseudomonas aeruginosa ATCC 27853. The following applies: read-out: MBC99.9. In outline: as §3
In assay [12] the test system is Enterococcus faecium. Nature of the assay: Bactericidal activity against Enterococcus faecium ATCC 19434. The following applies: read-out: MBC99.9. Put shortly:
as §3

Assay [13] relates to Staphylococcus aureus. Kind of assay: Bactericidal activity against Staphylococcus aureus ATCC 29213. The following applies: read-out: MBC99.9. Put shortly:
as §3

The subject of assay [14] is Staphylococcus aureus. Nature of the assay: Bactericidal activity against methicillin-resistant Staphylococcus aureus ATCC 43300. The settings on record: read-out: MBC99.9. In outline:
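MBC taken at the end of the MIC test: 50 μL from each well without visible growth plated on tryptic soy agar. MBC = lowest concentration giving ≥99.9% reduction in viable cells relative to the initial inoculum. Three independent experiments, one replicate each.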

Assay [15] has as its system Escherichia coli. Nature of the assay: Antibacterial activity against Escherichia coli ATCC 25922 after 18 to 20 hrs in presence of 95% serum by broth microdilution method. In outline: (§4)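 Same microdilution with human serum as medium: compound 2-fold diluted in 100% serum, mixed 1:1 with 90% serum holding ~1.5 × 10^5 CFU/mL, giving 95% serum and final 0.5–64 μg/mL. MIC read as no visible growth after incubation as for the broth test.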

In assay [16] the test system is Staphylococcus aureus. Kind of assay: Antibacterial activity against Staphylococcus aureus ATCC 29213 after 18 to 20 hrs in presence of 95% serum by broth microdilution method. In outline:
as §4

For assay [17], the system named is Staphylococcus aureus. Nature of the assay: Antibiofilm activity against methicillin-resistant Staphylococcus aureus LAC established catheter-associated biofilm model after 72 hrs.
Assay [18] has as its system Staphylococcus aureus. Nature of the assay: Antibacterial activity against methicillin-resistant Staphylococcus aureus LAC.
The subject of assay [19] is Pseudomonas aeruginosa. Kind of assay: Bactericidal activity against Pseudomonas aeruginosa ATCC 27853 after 60 mins in presence of LPS. In outline:
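P. aeruginosa at ~10^6 CFU/mL in TSB with E. coli O111:B4 LPS (final 10, 25, 50 or 100 μg/mL), then compound at final 16 μg/mL. Incubated 37 °C, 200 rpm, 60 min; survivors counted on TSA. Three independent experiments, one replicate each.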

Assay [20] has as its system Escherichia coli. Kind of assay: Antibacterial activity against polymyxin-resistant Escherichia coli AR 0494 expressing mcr1 after 18 to 20 hrs by broth microdilution method. Put shortly: as §2
Assay [21] has as its system Escherichia coli. Nature of the assay: Antibacterial activity against polymyxin-resistant Escherichia coli UAMS-ECPR1 after 18 to 20 hrs by broth microdilution method. Put shortly:
as §2

Assay [22] has as its system Escherichia coli. Nature of the assay: Antibacterial activity against polymyxin-resistant Escherichia coli UAMS-ECPR2 after 18 to 20 hrs by broth microdilution method. Put shortly: as §2
In assay [23] the test system is Klebsiella pneumoniae. Nature of the assay: Antibacterial activity against polymyxin-resistant Klebsiella pneumoniae UAMS-KPPR1 after 18 to 20 hrs by broth microdilution method.
Assay [24] deals with Klebsiella pneumoniae. Kind of assay: Antibacterial activity against polymyxin-resistant Klebsiella pneumoniae UAMS-KPPR3 after 18 to 20 hrs by broth microdilution method.

As a reminder, the MIC is the least concentration at which growth counts as inhibited. For `CCCCCCCCCC(=O)N[C@@H](CCN)C(=O)N[C@H](C(=O)N[C@@H](CCN)C(=O)N[C@H](Cc1ccccc1)C(=O)N[C@@H](CC(C)C)C(=O)N[C@@H](CCN)C(=O)N[C@@H](C(=O)N[C@@H](CC(C)C)C(=O)N[C@@H](CO)C(N)=O)C(C)C)[C@@H](C)CC` (Decanoyl-[Dab]I[Dab][dF]L[Dab][dV]LS-NH2), the MIC in assay [1] is 0.5 to 2 µg/mL (≈ 0.437 to 1.75 µM); in assay [2], 2 to 8 µg/mL (≈ 1.75 to 6.99 µM); in assay [3], 2 to 4 µg/mL (≈ 1.75 to 3.49 µM); in assay [4], 1 to 2 µg/mL (≈ 0.874 to 1.75 µM); in assay [5], 2 µg/mL (≈ 1.75 µM); in [6], 2 to 4 µg/mL (≈ 1.75 to 3.49 µM). For the same compound, the MIC in [7] was 2 to 4 µg/mL (≈ 1.75 to 3.49 µM); in [15], 32 µg/mL; in assay [16] it was 16 µg/mL. Besides, the MBC in assay [8] was 0.5 to 2 µg/mL (≈ 0.437 to 1.75 µM); in [9], 8 µg/mL (≈ 6.99 µM); in assay [10], 4 to 8 µg/mL (≈ 3.49 to 6.99 µM); in assay [11], 2 to 4 µg/mL (≈ 1.75 to 3.49 µM); in assay [12] it was 2 to 4 µg/mL (≈ 1.75 to 3.49 µM); in assay [13], 4 to 8 µg/mL (≈ 3.49 to 6.99 µM). The MBC in assay [14] was 2 to 4 µg/mL (≈ 1.75 to 3.49 µM). Also, the outcome in assay [17] and in [19] was inactive. For the same compound, the result in assay [18] was Active.
As to POLYMYXIN B, the MIC in assay [20] is 2 to 8 µg/mL; in [21], 32 µg/mL; in [22], 32 µg/mL; in [23], above 32 µg/mL; in assay [24] it was above 32 µg/mL.
